Molecules are shown by their SMILES.

Data on 3 compounds can be found in ChEMBL document CHEMBL1122024, “Quantitative structure-inhibitory activity relationships of phenols and fatty acids for Bacillus subtilis spore germination” (J Med Chem, 1982).

A short description of data set [1]: Distribution coefficient (log D) was determined at pH 7.2.
A short description of data set [2]: physchem.
Data set [3] has as its system Bacillus subtilis. The class given is functional.
The subject of data set [4] is Bacillus subtilis. Description: microbe, parasite or virus in culture. The class given is functional, organism-based. The following applies: read-out: I50.
Data set [5] relates to Bacillus subtilis.
For data set [6], the system named is Bacillus subtilis. As to the kind of experiment: Inhibitory activity on germination of Bacillus subtilis PCI219 spores was determined; No inhibition at 5e-2M. The class given is functional, organism-based. Summed up: (§1)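 Unheated B. subtilis PCI219 spores (about 2.2×10^8 cells per mL) were incubated with the test compound in 0.1 mM L-alanine germinant and 0.05 M phosphate buffer, pH 7.2, at 37 °C. Germination was followed as the decrease in absorbance at 650 nm. The rate was taken as the slope of the steepest linear portion and compared with an inhibitor-free control.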

The nature of data set [7]: physchem. To be noted: octanol/water.
Data set [8] in a line: Dissociation constant was determined spectrophotometrically; Experiment 1. The class given is physicochemical.
The subject of data set [9] is Bacillus subtilis. Description: Inhibitory activity on germination of Bacillus subtilis PCI219 spores was determined; No inhibition at 5*10e-2 M. The class given is functional, organism-based. Summed up:
as §1

As usually defined, the logD is the decadic logarithm of the distribution of all forms, ionised or not, between an organic phase and buffer at a given pH. Higher therefore signals a more lipophilic compound. By pKa is commonly meant the pH at which an ionisable group is half protonated. Higher therefore signals a group that holds its proton tightly. On to `O=[N+]([O-])c1cccc(O)c1` [3-NITRO-PHENOL], for which the log distribution coefficient (logD) in [1] was found to be 1.97. In data set [2], the pKa was found to be 8.4. Also, the “Log 1/I50” value in [3] is recorded as 3.05 1/M. Besides, in data set [4], the IC50 is 901 µM.
Consider `Nc1ccc(O)cc1` [4-AMINOPHENOL], for which the “Log 1/I50” value in data set [5] is “No inhibition”. Also, in data set [6], the I50 result was “No inhibition”. In data set [2], this compound registered a pKa of 10.3.
By logP is commonly meant a log measure of how a compound divides between an organic and an aqueous phase. A higher logP goes with higher lipophilicity. `O=C(O)c1ccc(O)cc1` [PARABEN] showed a logP in data set [7] of 1.57. Further, the pKa in [8] was 9.4. For the same compound, the I50 entry in [9] is listed as “Not Active”.
